Data on 33 compounds can be found in ChEMBL document CHEMBL5634103 (Eur J Med Chem, 2023).

In experiment [1] the target is T1, D(3) dopamine receptor (Homo sapiens, UniProt P35462). The experiment in a line: Displacement of [125I]IABN from human D3 receptor expressed in HEK cells measured after 60 mins by gamma counting method. The experiment is classed as cell-based. On the technique in general: Displacement assays read how much labelled ligand stays bound in the presence of the test substance.
T1 sequence (P35462 whole entry): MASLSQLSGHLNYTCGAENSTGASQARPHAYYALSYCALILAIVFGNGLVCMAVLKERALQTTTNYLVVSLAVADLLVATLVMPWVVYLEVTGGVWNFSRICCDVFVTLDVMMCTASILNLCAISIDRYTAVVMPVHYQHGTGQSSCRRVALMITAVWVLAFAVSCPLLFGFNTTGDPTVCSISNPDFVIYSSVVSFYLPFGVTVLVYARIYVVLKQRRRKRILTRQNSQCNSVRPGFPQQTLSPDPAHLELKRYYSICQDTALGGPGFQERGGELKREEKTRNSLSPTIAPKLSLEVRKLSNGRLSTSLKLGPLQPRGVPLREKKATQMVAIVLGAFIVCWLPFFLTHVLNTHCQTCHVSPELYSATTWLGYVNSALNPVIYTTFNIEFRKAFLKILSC

For experiment [2], the species on record is Homo sapiens. Description: Selectivity ratio of Ki for displacement of [125I]IABN from human D2L receptor expressed in HEK cells to Ki for displacement of [125I]IABN from human D3R expressed in HEK cells. The experiment is classed as cell-based. In outline:
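20 µM (+)-butaclamol defines nonspecific binding. Inhibitor over 5 log units, two points per decade, triplicates. Gamma counting. Single-site IC50 converted to Ki (Cheng–Prusoff), ≥3 experiments. Ratio is D2 Ki/D3 Ki.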

Experiment [3] deals with T1, D(3) dopamine receptor. The experiment in a line: Binding affinity to human D3 receptor expressed in CHO-K1 cells assessed as inhibition of dopamine-induced beta-arrestin recruitment preincubated for 30 mins followed by dopamine addition and measured after 90 mins by pathhunter assay.
The target of experiment [4] is T2, D(2) dopamine receptor (Homo sapiens, UniProt P14416). Description: Displacement of [125I]IABN from human D2L receptor expressed in HEK cells measured after 60 mins by gamma counting method. The format is cell-based.
T2 sequence (P14416 whole entry): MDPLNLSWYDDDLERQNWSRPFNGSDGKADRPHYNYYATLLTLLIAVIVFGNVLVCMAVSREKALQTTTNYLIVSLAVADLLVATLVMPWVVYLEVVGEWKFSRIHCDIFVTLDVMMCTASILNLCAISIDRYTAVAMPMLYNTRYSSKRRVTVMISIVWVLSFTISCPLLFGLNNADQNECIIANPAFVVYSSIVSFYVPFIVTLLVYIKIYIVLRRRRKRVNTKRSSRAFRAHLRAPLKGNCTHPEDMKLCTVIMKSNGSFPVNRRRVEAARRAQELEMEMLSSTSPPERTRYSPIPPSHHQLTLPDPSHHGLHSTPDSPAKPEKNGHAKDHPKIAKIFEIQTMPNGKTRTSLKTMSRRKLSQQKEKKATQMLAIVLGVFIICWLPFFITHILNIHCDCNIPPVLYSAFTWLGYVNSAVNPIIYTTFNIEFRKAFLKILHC
The target in experiment [5] is T2, D(2) dopamine receptor. Description: Binding affinity to D2 receptor (unknown origin).

Each structure is given as a SMILES string.

By Ki is commonly meant a dissociation constant, usually derived from enzyme kinetics or from competition with a known ligand. Low readings indicate a stronger hold on the target, high ones a looser hold on the target. As a reminder, the IC50 is the point on the concentration scale where inhibition reaches its midpoint. Take `C=CCN1C[C@H](OC(=O)Nc2ccc(-c3ccsc3)cc2)C[C@H]1CNC(=O)c1cc(CCCF)cc(OC)c1OC`: the Ki in experiment [1] came out at 7.7 nM; in experiment [4] it was 28.8 nM. Further, the Ratio Ki in experiment [2] came to 3.7. In addition, the IC50 in experiment [3] amounted to 169 nM.
With `C=CCN1C[C@H](OC(=O)Nc2ccoc2)C[C@H]1CNC(=O)c1cc(CCCF)cc(OC)c1OC`, the Ki came to 15 nM in experiment [1] and 8.3 nM in experiment [4]. In addition, the Ratio Ki in experiment [2] came out at 0.6.
For `C=CCN1C[C@H](OCc2cccnc2)C[C@H]1CNC(=O)c1cc(CCCF)cc(OC)c1OC`, in that order: 1.7 nM, 2.5 nM and 1.5.
For `C=CCN1CC[C@H](OCCCN)[C@H]1CNC(=O)c1cc(CCCF)cc(OC)c1OC`, in that order: 6.2 nM, 21.4 nM and 3.5.
For the compound `C=CCN1C[C@H](OCc2ccc(C(F)(F)F)cc2)C[C@H]1CNC(=O)c1cc(CCCF)cc(OC)c1OC`, the values for the Ki in experiment [1] and in experiment [4] were 23.7 nM and 32.1 nM, respectively. Moreover, the Ratio Ki in experiment [2] worked out at 1.4.
The like results for `C=CCN1C[C@H](OC(=O)Nc2ccc(-c3ccsc3)cc2)C[C@@H]1CNC(=O)c1cc(CCCF)cc(OC)c1OC` were, in that order, 6790 nM, more than 41000 nM and more than 6.
In the case of `C=CCN1C[C@H](OCCCCN)C[C@H]1CNC(=O)c1cc(CCCF)cc(OC)c1OC`, the results for the Ki in experiment [1] and in experiment [4] were 1.5 nM and 2.2 nM, respectively. The Ratio Ki in experiment [2] came to 1.4.
For `C=CCN1C[C@H](OCCO)C[C@H]1CNC(=O)c1cc(CCCF)cc(OC)c1OC`, in that order: 2.4 nM, 8.4 nM and 3.5.
For `C=CCN1C[C@@H](OC(=O)Nc2ccc(-c3ccsc3)cc2)C[C@H]1CNC(=O)c1cc(CCCF)cc(OC)c1OC`, the Ratio Ki in experiment [2] came to 16.5. The compound further yielded a Ki in experiment [4] of 9690 nM.
For the compound `CCN1C[C@H](OCCCN)C[C@H]1CNC(=O)c1cc(CCCF)cc(OC)c1OC`, the Ki in experiment [1] was determined as 1.4 nM; in experiment [4], 2.9 nM. For the same compound, the Ratio Ki in experiment [2] amounted to 2.1. Besides, the IC50 in experiment [3] was 3.3 nM.
Turning to `C=CCN1C[C@H](OCCCO)C[C@H]1CNC(=O)c1cc(CCCF)cc(OC)c1OC`, the Ki in experiment [1] came out at 7.3 nM; in experiment [4] it was 14.2 nM. Also, in experiment [2], the Ratio Ki was 1.9.
For `C=CCN1C[C@H](OCCCN)C[C@@H]1CNC(=O)c1cc(CCCF)cc(OC)c1OC`, in that order: 1950 nM, 2350 nM and 1.2.
In the case of `C=CCN1C[C@H](OC(=O)Nc2ccsc2)C[C@H]1CNC(=O)c1cc(CCCF)cc(OC)c1OC`, the Ki in experiment [1] stood at 6.1 nM; in experiment [4], 7.7 nM. For the same compound, the Ratio Ki in experiment [2] worked out at 1.3.
With `C=CCN1C[C@H](OCc2ccccc2)C[C@H]1CNC(=O)c1cc(CCCF)cc(OC)c1OC`, the affinity in experiment [1] corresponds to a Ki of 9.5 nM.
On to `C=CCN1C[C@H](OCCN)C[C@H]1CNC(=O)c1cc(CCCF)cc(OC)c1OC`, for which the Ki amounted to 9.5 nM in experiment [1] and 107 nM in experiment [4]. Further, the Ratio Ki in experiment [2] amounted to 11.3. Also, the IC50 in experiment [3] stood at 11 nM.
`C=CCN1C[C@H](OC(=O)Nc2ccccc2)C[C@H]1CNC(=O)c1cc(CCCF)cc(OC)c1OC`: the Ki in experiment [1] was 14.6 nM; in experiment [4], 29.2 nM. The Ratio Ki in experiment [2] was 2.
`C=CCN1C[C@@H](OC(=O)Nc2ccc(-c3ccsc3)cc2)C[C@@H]1CNC(=O)c1cc(CCCF)cc(OC)c1OC`: in experiment [2], the Ratio Ki came to 6.7. The Ki in experiment [4] stood at 189 nM.
As for `CCN1C[C@H](OC(=O)Nc2ccc(-c3ccsc3)cc2)C[C@H]1CNC(=O)c1cc(CCCF)cc(OC)c1OC`, the Ki in experiment [1] is 4.3 nM; in experiment [4] it was 16.2 nM. Also, in experiment [2], the Ratio Ki stood at 3.8. Besides, the half-maximal inhibitory concentration (IC50) in experiment [3] turned out to be 62.7 nM.
With `C=CCN1CC[C@H](OCc2ccccc2)[C@H]1CNC(=O)c1cc(CCCF)cc(OC)c1OC`, the Ki in experiment [1] turned out to be 2.9 nM; in experiment [4], 7.3 nM. Also, the Ratio Ki in experiment [2] came to 2.5.
`C=CCO[C@@H]1C[C@@H](CNC(=O)c2cc(CCCF)cc(OC)c2OC)N(CC=C)C1`: the Ki was 2.6 nM in experiment [1] and 7.4 nM in experiment [4]. For the same compound, in experiment [2], the Ratio Ki amounted to 2.8.
As for `C=CCN1C[C@H](OC(=O)Nc2ccccc2C)C[C@H]1CNC(=O)c1cc(CCCF)cc(OC)c1OC`, the Ki in experiment [1] was found to be 8.4 nM; in experiment [4], 12.6 nM. For the same compound, the Ratio Ki in experiment [2] came to 1.5.
For `C=CCN1C[C@H](OC(=O)NCc2ccccc2)C[C@H]1CNC(=O)c1cc(CCCF)cc(OC)c1OC`, in that order: 6.2 nM, 10.1 nM and 1.6.
As for `C=CCN1C[C@H](OC(=O)Nc2ccc(-c3ccccn3)cc2)C[C@H]1CNC(=O)c1cc(CCCF)cc(OC)c1OC`, the Ki in experiment [1] was found to be 15.8 nM; in experiment [4] it was 22.4 nM. Further, the Ratio Ki in experiment [2] stood at 1.4. In experiment [3], the IC50 stood at 79.2 nM.
Consider `C=CCN1C[C@H](OC(=O)Nc2cccc(N(C)C)c2)C[C@H]1CNC(=O)c1cc(CCCF)cc(OC)c1OC`, for which the Ki is 10.6 nM in experiment [1] and 14 nM in experiment [4]. In experiment [2], the Ratio Ki was determined as 1.3.
For `C=CCN1C[C@H](OC(=O)Nc2ccccn2)C[C@H]1CNC(=O)c1cc(CCCF)cc(OC)c1OC`, in that order: 4.1 nM, 10.1 nM and 2.4.
For `C=CCN1C[C@H](OCCCN)C[C@H]1CNC(=O)c1cc(CCCF)cc(OC)c1OC`, the Ki in experiment [1] amounted to 8.4 nM; in experiment [4] it was 18.6 nM. Also, the Ratio Ki in experiment [2] was 2.2. Moreover, the IC50 in experiment [3] was determined as 1.3 nM.
`C=CCN1C[C@H](OC(=O)Nc2cccnc2)C[C@H]1CNC(=O)c1cc(CCCF)cc(OC)c1OC`: the Ki in experiment [1] was determined as 3.7 nM; in experiment [4], 8.3 nM. Moreover, the Ratio Ki in experiment [2] is 2.2.
As to `C=CCN1C[C@H](OCCCNC(=O)c2ccc(-c3ccsc3)cc2)C[C@H]1CNC(=O)c1cc(CCCF)cc(OC)c1OC`, the values for the Ki in experiment [1] and in experiment [4] were 4.2 nM and 13.4 nM, respectively. Besides, the Ratio Ki in experiment [2] stood at 3.2. For the same compound, the IC50 in experiment [3] was determined as 8.1 nM.
For `C=CCN1C[C@H](OCc2ccc(F)cc2)C[C@H]1CNC(=O)c1cc(CCCF)cc(OC)c1OC`, the Ki was found to be 4.7 nM in experiment [1] and 9.5 nM in experiment [4]. The Ratio Ki in experiment [2] worked out at 2.
`C=CCN1CCC[C@H]1CNC(=O)c1cc(CCCF)cc(OC)c1OC` [FALLYPRIDE] had a Ki in experiment [5] of 0.02 nM.
For `C=CCN1C[C@H](OC(=O)NCCc2ccccc2)C[C@H]1CNC(=O)c1cc(CCCF)cc(OC)c1OC`, the Ki in experiment [1] worked out at 12.8 nM; in experiment [4], 30 nM. Moreover, in experiment [2], the Ratio Ki turned out to be 2.3.
For `C=CCN1C[C@H](OC(=O)Nc2cc(C)ccc2OC)C[C@H]1CNC(=O)c1cc(CCCF)cc(OC)c1OC`, in that order: 12.5 nM, 18.7 nM and 1.5.
Consider `C=CCN1C[C@H](OCc2ccncc2)C[C@H]1CNC(=O)c1cc(CCCF)cc(OC)c1OC`, for which the values for the Ki in experiment [1] and in experiment [4] were 4 nM and 7 nM, respectively. Also, the Ratio Ki in experiment [2] was found to be 1.7.
